Hit rate of the full screen: of about 290,000 compounds, about 1,600 (0.55%) were called active. This is one part of a sample in which actives are shown more often than they occur. A number with no mark means an inactive call.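 The calls were made as follows: active = inhibition above the mean of all tested compounds plus 3 SD, set per campaign (cut at about 35% in these data); inactive = the rest.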
test system: Hepatitis C virus NS3 helicase; assay: inhibitors of HCV NS3 helicase, primary screen, biochemical, Cy5 molecular beacon fluorescence (AID 1800); conditions: NS3 helicase DNA unwinding, at 10.9 µM, hits give high values;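 also: 0% = DMSO wells and 100% = thioflavine S control wells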
Method in brief: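 test system = hepatitis C virus NS3 helicase domain fragment enzyme | reagent = annealed dual-labelled DNA beacon duplex, ATP-started | times = 1 h at 25 °C | detection = Cy5 fluorescence, 0 and 60 min reads | read-out basis = percent inhibition from t60/t0 fluorescence ratio | control set = DMSO and thioflavine S | replication = one well per compound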

| SMILES | inhibition |
| --- | --- |
| CNS(=O)(=O)c1cccc(C(=O)NC2CCCc3ccccc32)c1 (stereo unspecified) | 37% (active) |
| O=C(N/N=C/c1ccco1)c1ccc(NC(=O)C2CC2)cc1 | 2.86% |
| Cc1cccc(NC(=O)NC(=S)NC(=O)c2ccccc2)c1 | 7.16% |
| Cc1ccc(C)c(S(=O)(=O)N2CCCOC2CNC(=O)C(=O)NC2CCCCC2)c1 (stereo unspecified) | 8.68% |
| Cc1ccc(CSCC(N)C(=O)O)cc1 (stereo unspecified) | 0.78% |
| O=C(NCCc1ccccn1)c1nc(Cn2cc([N+](=O)[O-])cn2)no1 | 2.16% |
| COc1ccc(NC(=O)CCC(=O)Nc2cc(OC)c(NC(=O)c3ccco3)cc2OC)c(OC)c1 | 7.66% |
| COc1ccc(C(=O)Nc2ccccc2C(=O)NCc2ccco2)cc1 | -9.8% |
| COc1cccc(C(=O)CC(=O)C(=O)Nc2ccc([N+](=O)[O-])cc2C)c1 | 37.6% (active) |
| O=C(Nc1nnc(-c2ccc(F)cc2)s1)c1c(F)cccc1Cl | -8.63% |
| O=C(CSCc1ccccc1)Nc1ccccc1 | -0.15% |
| Cc1ccc(/C=C/C(=O)Nc2cc(S(=O)(=O)N3CCCCCC3)ccc2OCC(F)(F)F)o1 | 21.8% |
| CCNC(=O)N1CCCC(C(=O)c2ccc(-c3ccccc3)cc2)C1 (stereo unspecified) | -0.46% |
| COc1cccc(CNC(=O)c2cccnc2Sc2ccc(Cl)cc2)c1 | -6.66% |
| CC(Oc1ccccc1)C(=O)Nc1oc(-c2ccco2)c(-c2ccco2)c1C#N (stereo unspecified) | 52.5% (active) |
| CCOc1ccc(CN2CCN(Cc3c[nH]c4ccccc34)CC2)cc1 | -65.4% |
| CC(=O)N1c2ccc(S(=O)(=O)N(C)CC(=O)N(C)Cc3ccccc3)cc2CC1C (stereo unspecified) | -2.38% |
| CN(C)[C@@H]1C(=O)C(C(N)=O)=C(O)[C@@]2(O)C(=O)C3=C(O)c4c(O)ccc(Cl)c4[C@@H](O)[C@H]3C[C@@H]12 | 39.9% (active) |
| C/C(=C\c1ccco1)C1Nc2cccc3cccc(c23)N1 | 15% |

| SMILES | inhibition |
| --- | --- |
| O=C(CCc1ccccc1F)N1CCN(c2ccccc2)CC1 | 8.51% |
| CCSc1nsc(NC(=O)Nc2cccc(C(C)=O)c2)n1 | 38.8% (active) |
| Cc1ccc(-n2nc3c(=O)n(C(C)C(=O)NCc4ccc5c(c4)OCO5)nc(C)c3c2C)cc1 (stereo unspecified) | 4.33% |
| O=C(CCCN1CCc2[nH]c3ccc(F)cc3c2C1)c1ccc(F)cc1 | -45% |
| C=CCOc1cccc(C2C(C(=O)c3ccc(C)o3)=C(O)C(=O)N2CCCn2ccnc2)c1 (stereo unspecified) | -4.21% |
| CC1CCCN(c2ccc(C(=O)NCCc3ccccc3)cn2)C1 (stereo unspecified) | -1.78% |
| CCc1cccc(C)c1N1C(=O)CN(Cc2ccccc2)C1=S | -10.7% |
| O=C(NNc1ccccn1)c1ccc(Cl)nc1 | -0.49% |
| NC(=O)c1nsc(C(=O)N(CCCN2CCOCC2)C(C(=O)NC2CCCCC2)c2ccc(Cl)cc2)c1N (stereo unspecified) | 13.6% |
| CC(=O)Nc1ccc(C(=O)N(C2=NC(C)CS2)c2ccc(Cl)cc2)cc1 (stereo unspecified) | -10.2% |
| Nc1ccc2nc3c(=O)[nH]c(=S)[nH]c3nc2c1 | 80.4% (active) |
| Cc1cs/c(=N\N=C\c2ccc(O)cc2)n1Cc1ccco1 | 3.43% |
| COc1ccc(CNC(=O)c2nnn(CC(=O)Nc3cc(C)cc(C)c3)c2N)cc1 | -13.3% |
| O=C1C=CC(=O)N1c1ccc(N2CCCCC2)cc1 | 45.2% (active) |
| O=S(=O)(NCc1ccc(Cl)cc1Cl)c1cccs1 | 7.61% |
| Cc1cc(C)c(OCC(=O)N/N=C/c2ccco2)c(C)c1 | -4.49% |
| COc1ccc(S(=O)(=O)NCC(=O)NC2CC2)cc1OC | 22.6% |
| Cc1[nH]n(-c2cccc(Cl)c2)c(=O)c1-c1ccc(Cl)cc1 | 1.96% |
| CC(C)CNC(=O)C(=O)Nc1ccc(N(C)C)cc1 | -3.21% |

| SMILES | inhibition |
| --- | --- |
| CC(C)C1Cc2c(sc3c2c(=O)n(-c2ccccc2)c2nncn32)CO1 (stereo unspecified) | 1.09% |
| Cc1cc(C)c2oc(C(=O)Nc3ccc(S(=O)(=O)Nc4nccc(C)n4)cc3)cc(=O)c2c1 | -10.1% |
| Cc1cc(O)c(C(=O)/C=C/c2c(F)c(F)c(F)c(F)c2F)c(=O)o1 | 53.7% (active) |
| COC(=O)c1ccccc1NC(=O)C1CCN(C(=O)N2CCOc3ccccc32)CC1 | -12.1% |
| COc1ccc(Cn2c(-c3ccc(Cl)cc3)c[n+]3ccccc23)cc1 | -35.9% |
| CCOC(=O)c1nnn(-c2nc(OC)nc(N(C)C)n2)c1-c1ccccc1 | 39.7% (active) |
| CCN(CC)C(=O)COc1coc(CN2CCN(Cc3ccccc3)CC2)cc1=O | -0.99% |
| COc1cc(/C=C2/C(=O)NN(c3ccc(F)cc3)C2=O)cc([N+](=O)[O-])c1O | 15.7% |
| C#CCOc1ccc(/C=C2/C(=O)NN(c3ccccc3)C2=O)cc1OC | 27.8% |
| CC1(C)NC(=O)N(CC(=O)Nc2cc(C(F)(F)F)cc(C(F)(F)F)c2)C1=O | -6.82% |
| Cc1ccc(C2=N/C(=C\c3ccc(OS(=O)(=O)c4ccc(C)cc4)cc3)C(=O)O2)cc1 | 40.6% (active) |
| Cc1nnc(SCC(=O)N/N=C/c2cn(-c3ccccc3)nc2-c2ccc(F)cc2)n1-c1ccccc1 | -0.42% |
| COc1cccc(CNC(=O)c2nnn(CC(=O)Nc3cc(C)ccc3C)c2N)c1 | 8.19% |
| Cc1cccc(N2CCN(C(=O)CCS(=O)(=O)c3ccc4c(c3)NC(=O)C(C)S4)CC2)c1C (stereo unspecified) | -0.36% |
| O=C(c1cccc(C(=O)N2CCN(c3ccc(F)cc3)CC2)c1)N1CCN(c2ccc(F)cc2)CC1 | -2.81% |
| c1ccc(-c2cc(-c3nnc4sc(-c5ccccn5)nn34)[nH]n2)cc1 | -7.42% |
| CCOc1ccc(N(C)S(=O)(=O)c2cnc[nH]2)cc1 | 4.43% |
| COc1ccc(/C=C2\SC(=S)N(CCC(=O)Nc3cccc(C(=O)O)c3)C2=O)cc1OC | 61% (active) |
